Screening results as filed in PubChem.
FLuc stim CS = firefly luciferase counter-screen for stimulation assays | AID 1027 | activation factor at 10 µM | ATPlite luciferase biochemical, luminescence, 10 min; 0 = ATP-free wells, 1 = DMSO control | P08659 | 200,000 tested, under 10 active;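 active = luciferase activation factor, scaled between plate controls, of at least 2 with compound at 10 µM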
Target sequence (P08659 whole entry, looked up): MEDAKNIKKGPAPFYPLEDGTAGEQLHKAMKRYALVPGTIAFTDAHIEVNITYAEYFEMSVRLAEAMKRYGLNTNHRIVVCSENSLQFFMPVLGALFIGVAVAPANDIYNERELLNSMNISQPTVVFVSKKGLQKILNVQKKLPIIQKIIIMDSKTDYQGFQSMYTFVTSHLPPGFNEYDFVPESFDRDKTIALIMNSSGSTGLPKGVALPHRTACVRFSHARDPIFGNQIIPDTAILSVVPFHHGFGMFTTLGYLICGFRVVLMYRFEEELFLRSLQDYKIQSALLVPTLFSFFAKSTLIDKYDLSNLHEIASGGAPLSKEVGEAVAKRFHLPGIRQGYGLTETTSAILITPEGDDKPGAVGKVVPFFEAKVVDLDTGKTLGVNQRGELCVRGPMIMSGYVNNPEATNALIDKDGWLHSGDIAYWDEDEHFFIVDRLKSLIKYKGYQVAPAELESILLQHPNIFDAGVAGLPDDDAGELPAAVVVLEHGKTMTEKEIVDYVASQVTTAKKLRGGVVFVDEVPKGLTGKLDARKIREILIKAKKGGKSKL
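test system = cell-free luciferase reagent | medium = PBS as buffer for the ATP substrate | dosing = test compounds dosed from 2 mM stocks in 100% DMSO | incubation = 10 min at ambient temperature | detection = luminescence measurement of luciferase light output | benchmarks = low control with PBS replacing ATP, high control enzyme plus ATP without compound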
SDO1 yeast rescue = compounds rescuing growth of sdo1-depleted yeast, bone marrow failure model; S. cerevisiae sdo1-depleted JHY4D growth rescue, OD600 30 h; stronger effect = higher value; pdr5 snq2 efflux-pump mutant strain; z-score at 10 µM; actives 0.21% (n = 140,000);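 active = z-score above 3 at both the 24 hr and the 30 hr optical density reads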;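 also: z-score against mean and SD of all compound wells on the same plate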
APP 5'UTR act = activates APP 5'UTR luciferase reporter; SH-SY5Y APP 5'UTR luciferase reporter, luminescence; zero percent = DMSO vehicle wells; activation, % at 2 µM; actives 1% (n = 190,000); AID 1276;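 active = activation above a set limit, based on mean plus 3 SD of controls, cut at about 140% in these data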
NF-kB expr up = raises NF-kB expression in human neuronal cells. fold change at 12.5 µM. NF-kB reporter expression; stronger effect = higher value. AID 1239. actives 1.6% (n = 190,000); in the data active = fold change above about 3.3
FLuc inhib CS = inhibits firefly luciferase, flagging false hits in luciferase inhibition screens | ATPLite firefly luciferase biochemical luminescence, 10 min | P08659 | AID 1006 | inhibition, % at 10 µM | actives 1.5% (n = 200,000);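 active = inhibition above about 50% when tested at 10 µM, limit read from the data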
STAT1 act = activators of IFN-gamma induced STAT1 signaling | NIH 3T3 STAT1-luciferase reporter, luminescence; 100% = IFN-gamma alone, no compound | activation (% of control), % at 5.5 µM | actives 2.6% (n = 200,000);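 active = activation above the screen-wide mean activation plus 3 SD, cut at about 130% in these data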;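 also: raw ratio to IFN-gamma control signal so 100% means no change and 0% no light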
An asterisk follows results filed as active; nt = no result given. Hits are enriched below; roughly 4.3% of the tested compounds scored in any of these assays.

SMILES	FLuc stim CS	SDO1 yeast rescue	APP 5'UTR act	NF-kB expr up	FLuc inhib CS	STAT1 act
O=C(/C=C/Nc1ccc(F)c(Cl)c1)c1ccco1	0.6	-0.31	96	2.9	41	150*
Cn1ncc([N+](=O)[O-])c1C(=O)Nc1ccc(C2CCCCC2)cc1	1	nt	11	1.1	-1	120
CC(C)OC(=O)CSc1nnnn1-c1ccc2c(c1)OCCO2	1	-0.48	20	2.1	0	129*
O=C(/C(C=Nc1cc2c(oc1=O)CCCC2=O)=C(\O)c1ccccc1)c1ccccc1	1.1	nt	30	1.2	-6	149*
COc1ccc(N(C)C(=O)Nc2ccc3nsnc3c2)cc1	1	nt	18	1.3	-2	89
Cc1cc(C(=O)Nc2cnc3ccccc3c2)ccc1[N+](=O)[O-]	1	nt	204*	2.2	-1	137*
Cc1ccc(Nc2nc(COC(=O)C3CC3)cs2)cc1	0.5	nt	95	3.6*	53*	125
O=C(Nc1ccccn1)c1ccc2c(c1)OCCO2	0.3	nt	128	4.2*	74*	110
O=C(CCCN1C(=O)c2cccc3cccc(c23)C1=O)Nc1ccon1	1.1	nt	-4	0.96	-8	105
CN(CC(=O)Nc1ccc(F)cc1)CC(=O)Nc1ccc(F)c(F)c1F	1	nt	1	1.1	-3	97
Cc1ccc(Nc2nnc(SCC(=O)Nc3cccnc3Cl)s2)cc1C	0.4	-1.3	12	1.1	63*	91
O=C(N=Nc1c(O)[nH]c2ccccc12)c1cccs1	0.1	nt	154*	5.6*	89*	141*
c1ccc(OCc2nc3ccccc3[nH]2)cc1	0.7	0.41	101	2.4	34	129*
CN(C)c1oc(/C=C/c2ccccc2)nc1C#N	1	-0.02	62	2.1	0	138*
CC1CCN(c2ccc(C(=O)O)cc2NS(=O)(=O)c2ccc(Br)cc2)CC1	1.1	0.14	-5	1.6	-7	92
Cc1cc(OCc2cn3cccnc3n2)ccc1Cl	0.8	0.23	37	2.1	16	131*
O=C(Nc1cccc(O)c1)C(=O)Nc1ccccn1	0.2	1.6	155*	2.9	84*	120
COc1ccc(-c2cc(C(=O)OCC(=O)N(C)C3CCS(=O)(=O)C3)c3ccccc3n2)cc1OC (stereo unspecified)	1	nt	3	0.5	-3	107
O=c1c(-c2ccc3c(c2)OCCO3)coc2cc(O)cc(O)c12	0.4	-1.5	145*	5.8*	62*	119
Nc1ccc(-c2nc3ncccc3o2)c(Cl)c1	0.3	nt	96	2.7	72*	145*
O=C1CCCC(O)=C1N=Nc1cccc(C(=O)O)c1	1	nt	45	1.3	1	90
O=C(NCC1CCCO1)C1CC(c2ccc(Cl)c(Cl)c2)=NO1 (stereo unspecified)	1.1	0.39	7	1.8	-5	88
COc1ccc(/C=N/NC(=S)Nc2ccccc2)cc1	0.6	nt	36	2.2	37	133*
COCCCNC(=S)NCCNc1nc2c(C)c(C)ccc2cc1C#N	1.1	nt	12	1.2	-9	97
Cc1nn(-c2ccccc2)c(Cl)c1/C=N/NC(=O)c1ccco1	0.4	-0.29	85	2.2	58*	141*
SMILES	FLuc stim CS	SDO1 yeast rescue	APP 5'UTR act	NF-kB expr up	FLuc inhib CS	STAT1 act
Cc1ccc(NS(=O)(=O)c2cccc(C(=O)N/N=C/c3ccc4c(c3)OCCO4)c2)c(C)c1	1	-0.34	7	1.1	0	95
COc1ccc(-c2ccc(SCC(=O)NCc3ccco3)nn2)cc1	0.7	0.59	21	1.3	32	116
Cn1ncc(Cl)c1C(=O)Nc1ccc(Cl)cn1	1	-0.43	7	1.3	-2	114
O=C(c1cc([N+](=O)[O-])cc([N+](=O)[O-])c1)N1CCN(Cc2ccc3c(c2)OCO3)CC1	1	nt	-10	0.95	-1	97
O=C(Nc1cccnc1)c1noc2c1CCCC2	0.8	1.9	37	1.6	16	118
CCN(Cc1cn2cccnc2n1)C1CCCCC1	1	nt	-14	0.96	1	100
Cc1cc(C=C2C(=O)CCCC2=O)c(C)n1-c1ccccc1	0.8	0.72	7	0.87	15	97
